Source: ChEMBL document CHEMBL1159381, “New Sesquiterpenes from Litsea verticillata” (J Nat Prod, 2003)

How the values were obtained:
[1] = Cytotoxicity against GFP reporter gene expressing human HOG.R5 cells at 10 ug/mL; format: cell-based; conditions: in the assay text read “20 ug/mL” for “10 ug/mL”
Outline: (§1)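 Run in parallel with the anti-HIV assay: HOG.R5 GFP reporter cultures given identical concentrations of test material but no virus; cell viability monitored after 4 days by combined microscopic and fluorometric measurement; CC50 derived.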

[2] = tested on: Human immunodeficiency virus 1; assay: Antiviral activity against HIV1 3B in human HOG.R5 cells by GFP-based reporter gene assay; format: functional, organism-based; conditions: Human immunodeficiency virus 1, 3B
Outline: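 HOG.R5 GFP reporter cells in microtiter wells infected with HIV-1 IIIB (2.5 ng/mL p24) in presence of test material; GFP fluorescence read after 4 days to quantify infectivity; IC50 derived.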

[3] = Cytotoxicity against GFP reporter gene expressing human HOG.R5 cells up to 20 ug/mL; format: cell-based; outline: as §1
[4] = Cytotoxicity against GFP reporter gene expressing human HOG.R5 cells; format: cell-based; outline: as §1

IC50 [2] [µM] | SMILES | Activity [1] | Activity [3] | CC50 [4] [µM]
120 | CC(=O)CC/C(=C/C1=C(C)CCC1=O)C(C)C [LITSEACHROMOLAEVANE B] | Non-toxic | Non-toxic | 
27.5 | C=C1CC[C@H](C(C)(C)O)/C=C/[C@@H](C)CCC1=O [LITSEAGERMACRANE] |  |  | 63.4
73.1 | C=C1CC[C@@H](O)[C@]2(C)CC[C@H](C(C)C)[C@@H](O)[C@H]12 | Non-toxic | Non-toxic | 
